In ChEMBL document CHEMBL1828531, “Pyrazol-3-propanoic acid derivatives as novel inhibitors of leukotriene biosynthesis in human neutrophils” (Eur J Med Chem, 2011):

Key:
[1] = target: T1, Polyunsaturated fatty acid 5-lipoxygenase (Homo sapiens) (UniProt P09917); test: Inhibition of recombinant human 5-Lipoxygenase expressed in Escherichia coli lysate assessed as residual activity at 10 uM after 10 mins by HPLC analysis
T1 sequence (whole entry): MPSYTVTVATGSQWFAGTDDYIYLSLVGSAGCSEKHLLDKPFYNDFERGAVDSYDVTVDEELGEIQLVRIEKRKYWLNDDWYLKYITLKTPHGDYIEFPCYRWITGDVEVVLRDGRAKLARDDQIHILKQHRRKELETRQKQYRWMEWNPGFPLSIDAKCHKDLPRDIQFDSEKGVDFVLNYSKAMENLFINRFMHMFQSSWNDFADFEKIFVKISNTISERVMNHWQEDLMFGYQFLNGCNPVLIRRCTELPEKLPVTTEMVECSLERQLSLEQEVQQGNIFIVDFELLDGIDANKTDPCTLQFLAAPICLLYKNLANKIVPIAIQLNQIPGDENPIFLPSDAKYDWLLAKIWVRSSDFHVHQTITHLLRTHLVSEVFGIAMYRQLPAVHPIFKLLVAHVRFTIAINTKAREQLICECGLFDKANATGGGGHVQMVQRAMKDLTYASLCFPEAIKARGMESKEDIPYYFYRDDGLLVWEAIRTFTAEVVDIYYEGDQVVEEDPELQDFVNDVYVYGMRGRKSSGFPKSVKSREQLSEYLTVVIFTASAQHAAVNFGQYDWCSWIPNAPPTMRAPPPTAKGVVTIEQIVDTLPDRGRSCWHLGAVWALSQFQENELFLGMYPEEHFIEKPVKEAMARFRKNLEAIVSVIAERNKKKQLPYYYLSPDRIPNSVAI
In short: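 Human 5-LO expressed at 30 °C in E. coli MV1190 (pT3-5LO); lysate 40,000 g supernatant in PBS pH 7.4 with 1 mM EDTA. Preincubated with compound 10 min at 4 °C, warmed 30 s at 37 °C. Started with 2 mM CaCl2 plus 20 µM AA, 10 min at 37 °C. Methanol stop, HPLC. Residual % versus 0.3% DMSO vehicle, n = 3–5.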

[2] = target: T1, Polyunsaturated fatty acid 5-lipoxygenase (Homo sapiens); test: Inhibition of 5-Lipoxygenase in arachidonic acid-stimulated human neutrophils assessed as residual activity at 10 uM after 15 mins by HPLC analysis in presence of A23187
In short: (§1)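 Human neutrophils, 5 × 10^6/mL in PBS/glucose/1 mM CaCl2, preincubated 15 min at RT, then 2.5 µM A23187 plus 20 µM AA for 10 min at 37 °C. Methanol stop, PGB1 internal standard, HPLC of LTB4, its all-trans isomers and 5-H(p)ETE. Residual % versus 0.3% DMSO vehicle, mean ± SEM, n = 3–5. IC50 by linear interpolation from 4–5 concentrations.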

[3] = target: T2, Polyunsaturated fatty acid 5-lipoxygenase (Homo sapiens, UniProt P09917); test: Inhibition of 5-Lipoxygenase in arachidonic acid-stimulated human neutrophils after 15 mins by HPLC analysis in presence of A23187; in short: as §1
T2 sequence (P09917 whole entry): T1 sequence (whole entry)

For `O=C(CCc1cc(-c2ccc(F)cc2)n(-c2ccc(Cl)nn2)n1)Oc1ccc(-c2ccsc2)cc1`, the Activity [1] was 83.4% and the Activity [2] was 90.8%.

In the case of `CC(C)(C)c1ccc(CN2CCN(C(=O)CCc3cc(-c4ccc(C(F)(F)F)cc4)n(-c4ccc(Cl)nn4)n3)CC2)cc1`, the IC50 [3] is reported as 2900 nM, the Activity [1] is reported as 88.9% and the Activity [2] is reported as 17.4%.

`Cc1ccc(-c2cc(CCC(=O)N3CCN(Cc4ccc(C(C)(C)C)cc4)CC3)nn2-c2ccc(Cl)nn2)cc1` showed an IC50 [3] of 2800 nM, an Activity [1] of 107% and an Activity [2] of 14.6%.

In the case of `NC(=O)C1CCN(C(=O)CCc2cc(-c3ccc(C(F)(F)F)cc3)n(-c3ccc(Cl)nn3)n2)CC1`, the Activity [1] is reported as 103% and the Activity [2] is reported as 104%.

Work on `CC(C)(C)c1ccc(CN2CCN(C(=O)CCc3cc(-c4ccc(F)cc4)n(-c4ccc(Cl)cc4)n3)CC2)cc1` yielded an IC50 [3] of 2600 nM, an Activity [1] of 143% and an Activity [2] of 13.2%.

For `COc1ccc(-n2nc(CCC(=O)N3CCN(Cc4ccc(C(C)(C)C)cc4)CC3)cc2-c2ccc(C)cc2)nn1`, the IC50 [3] was 3300 nM, the Activity [1] was 86.1% and the Activity [2] was 27.1%.

`Cc1ccc(-c2cc(CCC(=O)N3CCN(Cc4ccc(C(C)(C)C)cc4)CC3)nn2-c2ccc(Cl)cc2)cc1` showed an IC50 [3] of 2900 nM, an Activity [1] of 111% and an Activity [2] of 27.7%.

`Cc1ccc(-c2cc(CCC(=O)N3CCN(CC4CCCO4)CC3)nn2-c2ccc(Cl)nn2)cc1` (stereo unspecified) was tested, and the Activity [1] was 106% and the Activity [2] was 86%.

With `O=C(CCc1cc(-c2ccc(C(F)(F)F)cc2)n(-c2ccc(Cl)nn2)n1)Oc1ccc(C2CCCC2)cc1` the Activity [1] was 92% and the Activity [2] was 77.2%.

`O=C(CCc1cc(-c2ccc(F)cc2)n(-c2ccc(Cl)nn2)n1)N1CCN(C(=O)C2CCCO2)CC1` (stereo unspecified) gave an Activity [1] of 90.8% and an Activity [2] of 95%.

Molecule `COc1ccc(-n2nc(CCC(=O)N3CCN(Cc4ccc(C(C)(C)C)cc4)CC3)cc2-c2ccc(C(F)(F)F)cc2)nn1` has an IC50 [3] of 8000 nM, an Activity [1] of 56.1% and an Activity [2] of 36.2%.

In the case of `O=C(CCc1cc(-c2ccc(C(F)(F)F)cc2)n(-c2ccc(Cl)nn2)n1)N1CCN(C(=O)c2ccco2)CC1`, the Activity [1] is reported as 126% and the Activity [2] is reported as 81.8%.

`O=C(CCc1cc(-c2ccc(C(F)(F)F)cc2)n(-c2ccc(Cl)nn2)n1)Oc1ccc(-n2cccc2)cc1` showed an Activity [1] of 90.8% and an Activity [2] of 94.1%.

`CC(C)(C)c1ccc(CN2CCN(C(=O)CCc3cc(-c4ccc(C(F)(F)F)cc4)n(-c4ccccc4)n3)CC2)cc1` was tested, and the IC50 [3] was 2900 nM, the Activity [1] was 109% and the Activity [2] was 12.7%.

For `COc1ccc(NC(=O)CCc2cc(-c3ccc(F)cc3)n(-c3ccc(Cl)nn3)n2)cc1`, the Activity [1] was 91.6% and the Activity [2] was 88.3%.

In the case of `CC(C)(C)c1ccc(CN2CCN(C(=O)CCc3cc(-c4ccc(C(F)(F)F)cc4)n(-c4ccc5ccccc5n4)n3)CC2)cc1`, the IC50 [3] is reported as 3000 nM, the Activity [1] is reported as 87.3% and the Activity [2] is reported as 44.5%.

In the case of `CCCCCCCOc1ccc(OC(=O)CCc2cc(-c3ccc(F)cc3)n(-c3ccc(Cl)nn3)n2)cc1`, the Activity [1] is reported as 86.5% and the Activity [2] is reported as 90.1%.

`CC(C)(C)c1ccc(CN2CCN(C(=O)CCc3cc(-c4ccc(C(F)(F)F)cc4)n(-c4ccc(Cl)cc4)n3)CC2)cc1` showed an IC50 [3] of 8000 nM, an Activity [1] of 138% and an Activity [2] of 43.9%.

Work on `CC(C)(C)c1ccc(OC(=O)CCc2cc(-c3ccc(F)cc3)n(-c3ccc(Cl)nn3)n2)cc1` yielded an Activity [1] of 92.7% and an Activity [2] of 67.3%.

Molecule `CC(C)(C)c1ccc(CN2CCN(C(=O)CCc3cc(-c4ccc(F)cc4)n(-c4ccccc4)n3)CC2)cc1` has an IC50 [3] of 2500 nM, an Activity [1] of 78.5% and an Activity [2] of 3.7%.

`O=C(CCc1cc(-c2ccc(F)cc2)n(-c2ccc(Cl)nn2)n1)Oc1ccc(-n2ccnc2)cc1` showed an Activity [1] of 71.7% and an Activity [2] of 111%.

In the case of `CCS(=O)(=O)N1CCN(C(=O)CCc2cc(-c3ccc(C)cc3)n(-c3ccc(Cl)nn3)n2)CC1`, the Activity [1] is reported as 93.6% and the Activity [2] is reported as 96.3%.

`Cc1ccc(-c2cc(CCC(=O)Oc3ccc(OC(F)(F)F)cc3)nn2-c2ccc(Cl)nn2)cc1` showed an Activity [1] of 116% and an Activity [2] of 70.5%.

`Cc1ccc(-c2cc(CCC(=O)Nc3ccc(N4CCOCC4)nc3)nn2-c2ccc(Cl)nn2)cc1` gave an Activity [1] of 90% and an Activity [2] of 106%.

With `COc1ccc(-n2nc(CCC(=O)N3CCN(Cc4ccc(C(C)(C)C)cc4)CC3)cc2-c2ccc(F)cc2)nn1` the IC50 [3] was > 10000 nM, the Activity [1] was 69.2% and the Activity [2] was 50.1%.

Work on `CC(C)(C)c1ccc(CN2CCN(C(=O)CCc3cc(-c4ccc(F)cc4)n(-c4ccc5ccccc5n4)n3)CC2)cc1` yielded an IC50 [3] of 2800 nM, an Activity [1] of 114% and an Activity [2] of 10.4%.

`Cc1ccc(-c2cc(CCC(=O)Oc3ccc(Oc4ccc(C(F)(F)F)cc4)cc3)nn2-c2ccc(Cl)nn2)cc1` gave an Activity [1] of 95% and an Activity [2] of 86.5%.
